Test results taken from ChEMBL document CHEMBL3813673, “Bistacrine derivatives as new potent antimalarials” (Bioorg Med Chem, 2016).

Tests used:
[1] = Cytotoxicity against mouse J774.1 cells after 24 hrs by AlamarBlue based cytotoxicity assay; type: cell-based; details: J774.1, 24 h
Outline: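 Compounds dissolved in DMSO and serially diluted. Cells incubated with them at 37 °C, 5% CO2 for 24 h. AlamarBlue solution then added and plates incubated for a further 24 and 48 h.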

[2] = tested on: Plasmodium falciparum; assay: Antimalarial activity against chloroquine-sensitive ring-stage Plasmodium falciparum 3D7 assessed as parasite viability after 72 hrs by malstat assay; type: functional, organism-based; details: 3D7, 72 h
Outline: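 P. falciparum 3D7: synchronized ring stages plated at 1% parasitemia with compounds dissolved in DMSO; 0.5% DMSO as negative control. Cultured in triplicate for 72 h, then viability read by Malstat assay (parasite lactate dehydrogenase activity). Each compound tested twice; IC50 and standard deviation calculated.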

[3] = Selectivity index, ratio of IC50 for mouse J774.1 cells to IC50 for chloroquine-sensitive ring-stage Plasmodium falciparum 3D7; type: toxicity; details: read-out: Ratio IC50
[4] = Selectivity index, ratio of IC50 for mouse J774.1 cells to IC50 for ring-stage Plasmodium falciparum Dd2; type: toxicity; details: read-out: Ratio IC50
[5] = tested on: Plasmodium falciparum; assay: Antimalarial activity against chloroquine-resistant Plasmodium falciparum Dd2 assessed as parasite viability after 72 hrs by malstat assay; type: functional, organism-based; details: Dd2, 72 h
[6] = tested on: Plasmodium falciparum; assay: Inhibition of recombinant Plasmodium falciparum falcipain 2 assessed as hydrolysis of Cbz-Phe-Arg-AMC measured after 5 mins at 20 uM by spectrofluorometric method
Outline: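 Recombinant falcipain-2 with Cbz-Phe-Arg-AMC substrate in 50 mM sodium acetate, pH 5.5, with 5 mM EDTA and 200 mM NaCl. Released AMC read by fluorescence (ex 380 nm, em 460 nm). Single-concentration screen; compounds giving over 35% inhibition went on to kinetic assays. Run twice.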

[7] = Reversible inhibition of recombinant Plasmodium falciparum falcipain 2 assessed as hydrolysis of Cbz-Phe-Arg-AMC measured after 10 mins by spectrofluorometric method
Outline: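 Substrate added to buffer containing falcipain-2 and a range of inhibitor concentrations. Fluorescence (ex 380, em 460 nm) followed over 10 min, in duplicate. Slopes (ΔF/min) of the progress curves plotted against inhibitor concentration; IC50 obtained by nonlinear regression.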

[8] = Inhibition of beta-hematin formation in acetate solution at pH 4.5 measured after 60 mins by pyridine-based spectrophotometric assay; type: physicochemical
Outline: (§1)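 Heme–pyridine complex absorbance, which obeys Lambert–Beer's law, used to quantify free heme in heme/hemozoin mixtures and so judge inhibition of β-hematin formation. Chloroquine served as positive control and DMSO as negative control.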

[9] = Inhibition of beta-hematin formation; type: physicochemical; outline: as §1

SMILES	IC50 [1] [nM]	IC50 [2] [nM]	selectivity ratio [3]	selectivity ratio [4]	IC50 [5] [nM]	inhibition [6] [%]	IC50 [7] [nM]	IC50 [8] [equiv]	IC50 [9] [equiv]
CC1(C)CCc2c(nc3cc(Cl)ccc3c2NCCCCCCNc2c3c(nc4cc(Cl)ccc24)CC(C)(C)CC3)C1	1500	30	50	–	–	–	–	–	–
c1ccc2c(NCCCCCCCNc3c4c(nc5ccccc35)CCCC4)c3c(nc2c1)CCCC3	1900	70	27.1	8.64	220	–	–	–	–
Nc1c2c(nc3ccccc13)CCCC2 [TACRINE]	> 100000	12500	–	–	–	–	–	–	–
CCCC1CCc2nc3ccc(Cl)cc3c(N)c2C1 (stereo unspecified)	8400	210	–	–	–	–	–	–	–
CCOC1CCc2nc3cc(Cl)ccc3c(NCCCCCCCCCNc3c4c(nc5cc(Cl)ccc35)CCC(OCC)C4)c2C1 (stereo unspecified)	1740	200	9	–	160	25	–	–	–
c1ccc2c(NCCCCCCCCCCNc3c4c(nc5ccccc35)CCCC4)c3c(nc2c1)CCCC3	1800	110	16.4	12.9	140	–	–	–	–
Nc1c2c(nc3ccc(Cl)cc13)CCCC2	43200	4020	–	–	–	–	–	–	–
CC1(C)CCc2c(nc3ccccc3c2NCCCCCCNc2c3c(nc4ccccc24)CC(C)(C)CC3)C1	1800	30	60	–	–	–	–	–	–
CCCC1CCc2nc3ccccc3c(N)c2C1 (stereo unspecified)	43000	1520	–	–	–	–	–	–	–
Nc1c2c(nc3ccc([N+](=O)[O-])cc13)CCCC2	44600	3230	–	–	–	–	–	–	–
c1ccc2c(NCCCCCCNc3c4c(nc5ccccc35)CCCC4)c3c(nc2c1)CCCC3	2970	100	29.7	–	–	–	–	–	–
CC1CCc2c(nc3cc(Cl)ccc3c2NCCCCCCNc2c3c(nc4cc(Cl)ccc24)CC(C)CC3)C1 (stereo unspecified)	1500	50	30	–	–	–	–	–	–
c1ccc2c(NCCCCCNc3c4c(nc5ccccc35)CCCC4)c3c(nc2c1)CCCC3	1800	630	2.86	3.27	550	–	–	–	–
CC1(C)CCc2c(nc3ccc([N+](=O)[O-])cc3c2NCCCCCCNc2c3c(nc4ccc([N+](=O)[O-])cc24)CC(C)(C)CC3)C1	7900	40	198	–	–	–	–	–	–
CC1CCc2c(nc3ccc([N+](=O)[O-])cc3c2NCCCCCCNc2c3c(nc4ccc([N+](=O)[O-])cc24)CC(C)CC3)C1 (stereo unspecified)	25000	20	1250	–	–	56.7	5200	–	–
Clc1ccc2c(NCCCCCCNc3c4c(nc5cc(Cl)ccc35)CCCC4)c3c(nc2c1)CCCC3	1800	20	90	–	–	36.9	17300	–	–
CCN(CC)CCCC(C)Nc1ccnc2cc(Cl)ccc12 (stereo unspecified) [CHLOROQUINE]	18400	–	–	–	–	–	–	1.91	3.01
Cc1ccc2nc3c(c(N)c2c1)CCCC3	44300	2040	–	–	–	–	–	–	–
COc1ccc2nc3c(c(NCCCCCCCCCNc4c5c(nc6ccc(OC)cc46)CCCC5)c2c1)CCCC3	1700	110	15	–	160	62.2	14900	–	–
CC1CCc2nc3cc(Cl)ccc3c(NCCCCCCNc3c4c(nc5cc(Cl)ccc35)CCC(C)C4)c2C1 (stereo unspecified)	7800	30	260	–	–	–	–	–	–
c1ccc2c(NCCCCCCCCNc3c4c(nc5ccccc35)CCCC4)c3c(nc2c1)CCCC3	1900	110	17.3	6.33	300	34.4	17100	–	–
